# According to ChEMBL document CHEMBL5724801, “EUbOPEN Chemogenomics Library - Multiplex” (2024):
# “And” between values parts separate entries of the source, which are not always exact repeats. Equal entries are not always repeated.
# Legend:
# U2OS = test: Multiplex assay against U2OS; assay type: toxicity, cell-based; details: human
# Procedure, shortened: (§1)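 Cells stained live at seeding with Hoechst33342, BioTracker Green Microtubule Cytoskeleton Dye, MitoTracker Red and Annexin V Alexa Fluor 680 were imaged on a CQ1 microscope at 37°C and 5% CO2 after compound addition. Their classification by CellPathfinder machine-learning gating ran from Hoechst high-intensity objects versus normal cells, to healthy, pyknosed or fragmented nuclei among normal cells, to mitotic or apoptotic among pyknosed cells. Tubulin, mitochondrial-mass and membrane-permeability phenotypes are per cents of healthy-nucleus cells.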
# HEK-293T = test: Multiplex assay against HEK293T; assay type: toxicity, cell-based; details: human; procedure, shortened: as §1
# [1] = 24 h, 1 µM, compound concentration 1 uM
# [2] = 24 h, 10 µM, compound concentration 10 uM
# [3] = 48 h, 1 µM, compound concentration 1 uM
# [4] = 48 h, 10 µM, compound concentration 10 uM
# [5] = 12 h, 1 µM, compound concentration 1 uM
# [6] = 12 h, 10 µM, compound concentration 10 uM
smiles,measurement,setting,value
O=C(O)C(F)(F)F.O=C1NC(=O)/C(=C/c2c[nH]c(=O)c(-c3ccc(N4CCNCC4)nc3)c2)S1,Population Mitotic Cells (%),U2OS; [1],61.54% and 72.73%
same,Population Normal (%),U2OS; [1],100%
same,Population Pyknosed Nuclei (%),U2OS; [1],5.13% and 12.69%
same,Population Tubulin-Different-Phenotype (%),U2OS; [1],0.42% and 1.33%
same,Total Cell Count,U2OS; [1],507 and 260
same,Population Apoptotic (%),U2OS; [2],40.62% and 57.89%
same,Population Fragmented Nuclei (%),U2OS; [2],2.9% and 4.85%
same,Population Healthy Nuclei (%),U2OS; [2],90.91% and 86.78%
same,Population Hoechst High Intensity Objects (%),U2OS; [2],0%
same,Population Membrane Permeable-Phenotype (%),U2OS; [2],3.19% and 4.06%
same,Population Mitochondria Different-Phenotype (%),U2OS; [2],0.21% and 4.57%
same,Population Mitotic Cells (%),U2OS; [2],59.38% and 42.11%
same,Population Normal (%),U2OS; [2],100%
same,Population Pyknosed Nuclei (%),U2OS; [2],6.19% and 8.37%
same,Population Tubulin-Different-Phenotype (%),U2OS; [2],1.49% and 0.51%
same,Total Cell Count,U2OS; [2],517 and 227
same,Population Apoptotic (%),U2OS; [3],51.47% and 41.86%
same,Population Fragmented Nuclei (%),U2OS; [3],2% and 1.49%
same,Population Healthy Nuclei (%),U2OS; [3],90.84% and 89.38%
same,Population Hoechst High Intensity Objects (%),U2OS; [3],0%
same,Population Membrane Permeable-Phenotype (%),U2OS; [3],0.93% and 3.09%
same,Population Mitochondria Different-Phenotype (%),U2OS; [3],0.12% and 2.14%
same,Population Mitotic Cells (%),U2OS; [3],48.53% and 58.14%
same,Population Normal (%),U2OS; [3],100%
same,Population Pyknosed Nuclei (%),U2OS; [3],7.16% and 9.13%
same,Population Tubulin-Different-Phenotype (%),U2OS; [3],1.04% and 1.66%
same,Total Cell Count,U2OS; [3],950 and 471
same,Population Apoptotic (%),U2OS; [4],38.82% and 45.95%
same,Population Fragmented Nuclei (%),U2OS; [4],2.93% and 2.98%
same,Population Healthy Nuclei (%),U2OS; [4],88.48% and 87.84%
same,Population Hoechst High Intensity Objects (%),U2OS; [4],0.1% and 0%
same,Population Membrane Permeable-Phenotype (%),U2OS; [4],1.48% and 3.39%
same,Population Mitochondria Different-Phenotype (%),U2OS; [4],0% and 1.98%
same,Population Mitotic Cells (%),U2OS; [4],61.18% and 54.05%
same,Population Normal (%),U2OS; [4],99.9% and 100%
same,Population Pyknosed Nuclei (%),U2OS; [4],8.59% and 9.18%
same,Population Tubulin-Different-Phenotype (%),U2OS; [4],0.68% and 1.69%
same,Total Cell Count,U2OS; [4],991 and 403
same,Population Apoptotic (%),HEK-293T; [5],11.41% and 11.65%
same,Population Fragmented Nuclei (%),HEK-293T; [5],1.85% and 6.98%
same,Population Hoechst High Intensity Objects (%),HEK-293T; [5],0%
same,Population Mitotic Cells (%),HEK-293T; [5],88.59% and 88.35%
same,Population Normal (%),HEK-293T; [5],100%
same,Population Pyknosed Nuclei (%),HEK-293T; [5],39.31% and 79.84%
same,Total Cell Count,HEK-293T; [5],379 and 129
same,Population Apoptotic (%),HEK-293T; [6],6.85% and 12.69%
same,Population Fragmented Nuclei (%),HEK-293T; [6],2.2% and 4.57%
same,Population Healthy Nuclei (%),HEK-293T; [6],57.69% and 27.41%
same,Population Hoechst High Intensity Objects (%),HEK-293T; [6],0.27% and 0%
same,Population Membrane Permeable-Phenotype (%),HEK-293T; [6],0.95% and 0%
same,Population Mitotic Cells (%),HEK-293T; [6],93.15% and 87.31%
same,Population Normal (%),HEK-293T; [6],99.73% and 100%
same,Population Pyknosed Nuclei (%),HEK-293T; [6],40.11% and 68.02%
same,Total Cell Count,HEK-293T; [6],365 and 197
same,Population Apoptotic (%),HEK-293T; [1],17.05% and 22.22%
same,Population Fragmented Nuclei (%),HEK-293T; [1],1.89% and 2.88%
same,Population Healthy Nuclei (%),HEK-293T; [1],75.95% and 25.9%
same,Population Hoechst High Intensity Objects (%),HEK-293T; [1],0.17% and 0%
same,Population Membrane Permeable-Phenotype (%),HEK-293T; [1],1.13% and 0%
same,Population Mitochondria Different-Phenotype (%),HEK-293T; [1],18.1% and 11.11%
same,Population Mitotic Cells (%),HEK-293T; [1],82.95% and 77.78%
same,Population Normal (%),HEK-293T; [1],99.83% and 100%
same,Population Apoptotic (%),HEK-293T; [2],8.74% and 7.63%
same,Population Fragmented Nuclei (%),HEK-293T; [2],1.47% and 3.95%
same,Population Healthy Nuclei (%),HEK-293T; [2],81.67% and 49.41%
same,Population Hoechst High Intensity Objects (%),HEK-293T; [2],0.16% and 0.39%
same,Population Membrane Permeable-Phenotype (%),HEK-293T; [2],1% and 0.8%
same,Population Mitochondria Different-Phenotype (%),HEK-293T; [2],11.22% and 10.4%
same,Population Mitotic Cells (%),HEK-293T; [2],91.26% and 92.37%
same,Population Normal (%),HEK-293T; [2],99.84% and 99.61%
same,Population Pyknosed Nuclei (%),HEK-293T; [2],16.86% and 46.64%
same,Population Tubulin-Different-Phenotype (%),HEK-293T; [2],10.02% and 1.6%
same,Total Cell Count,HEK-293T; [2],612 and 254
same,Population Apoptotic (%),HEK-293T; [3],6.45% and 15.87%
same,Population Fragmented Nuclei (%),HEK-293T; [3],2.67% and 3.98%
same,Population Healthy Nuclei (%),HEK-293T; [3],86.14% and 60.23%
same,Population Hoechst High Intensity Objects (%),HEK-293T; [3],0.07% and 0%
same,Population Membrane Permeable-Phenotype (%),HEK-293T; [3],4.02% and 0.94%
same,Population Mitochondria Different-Phenotype (%),HEK-293T; [3],12.07% and 19.81%
same,Population Mitotic Cells (%),HEK-293T; [3],93.55% and 84.13%
same,Population Normal (%),HEK-293T; [3],99.93% and 100%
same,Population Apoptotic (%),HEK-293T; [4],7.41% and 20.63%
same,Population Fragmented Nuclei (%),HEK-293T; [4],4.01% and 2.52%
same,Population Healthy Nuclei (%),HEK-293T; [4],88.47% and 81.61%
same,Population Hoechst High Intensity Objects (%),HEK-293T; [4],0% and 0.5%
same,Population Membrane Permeable-Phenotype (%),HEK-293T; [4],6.36% and 2.78%
same,Population Mitochondria Different-Phenotype (%),HEK-293T; [4],6.55% and 12.04%
same,Population Mitotic Cells (%),HEK-293T; [4],92.59% and 79.37%
same,Population Normal (%),HEK-293T; [4],100% and 99.5%
same,Population Pyknosed Nuclei (%),HEK-293T; [4],7.52% and 15.87%
